≈ marks a conversion by molar mass, not a printed value.
How the values were obtained:
[1] = Lipophilicity, log P of the compound; assay type: physicochemical; settings: octanol/water
[2] = system: Mycobacterium tuberculosis; assay: Antimycobacterial activity against Mycobacterium tuberculosis H37Rv ATCC 27294 after 28 days by agar dilution method; assay type: functional; settings: H37Rv ATCC 27294, 672 h
Method in brief: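 Compounds and reference drugs were tenfold serially diluted into Middlebrook 7H11 agar with OADC supplement. The inoculum came from fresh 7H11/OADC slants, was adjusted to 1 mg/mL (wet weight) in 0.05% Tween 80 saline, and was diluted 10^-2 to give 10^7 cfu/mL. Bacterial suspension was spotted onto the drug-containing agar tubes, incubated at 37 C, and final readings were taken after 28 days.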

SMILES | logP [1] | MIC [2] [µg/mL]
O=C1/C(=C/c2ccc3oc4ccccc4c3c2)COc2ccc3ccccc3c21 | 4.68 | 25 (≈ 66.4 µM)
O=C1/C(=C/c2ccc3oc4ccccc4c3c2)COc2ccc3oc4ccccc4c3c21 | 4.35 | 25 (≈ 60 µM)
O=C1/C(=C/c2ccc3oc4ccccc4c3c2)COc2ccc(F)cc21 | 3.84 | 12.5 (≈ 36.3 µM)
O=C1/C(=C/c2ccc3oc4ccccc4c3c2)COc2ccc3[nH]c4ccccc4c3c21 | 4.38 | 25 (≈ 60.2 µM)
O=C1/C(=C/c2ccc3oc4ccccc4c3c2)COc2c1ccc1ccccc21 | 4.68 | 25 (≈ 66.4 µM)
O=C1/C(=C/c2ccc3oc4ccccc4c3c2)COc2ccc(Br)cc21 | 4.51 | 12.5 (≈ 30.8 µM)
COc1cccc2c1OC/C(=C\c1ccc3oc4ccccc4c3c1)C2=O | 3.56 | 25 (≈ 70.2 µM)
NC(=O)c1cnccn1 [PYRAZINAMIDE] | – | 50 (≈ 406 µM)
CC(C)(C)c1ccc2c(c1)C(=O)/C(=C/c1ccc3oc4ccccc4c3c1)CO2 | 5.39 | 25 (≈ 65.4 µM)
Cc1ccc2c(c1)C(=O)/C(=C/c1ccc3oc4ccccc4c3c1)CO2 | 4.17 | 25 (≈ 73.4 µM)
CC[C@@H](CO)NCCN[C@@H](CC)CO [ETHAMBUTOL] | – | 3.13 (≈ 15.3 µM)
NNC(=O)c1ccncc1 [ISONIAZID] | – | 0.1 (≈ 0.729 µM)
O=C1/C(=C/c2ccc3oc4ccccc4c3c2)COc2ccccc21 | 3.69 | 25 (≈ 76.6 µM)
COc1ccc2c(c1)C(=O)/C(=C/c1ccc3oc4ccccc4c3c1)CO2 | 3.56 | 25 (≈ 70.2 µM)

Reference: ChEMBL document CHEMBL2203101, “Molecular hybridization of bioactives: synthesis and antitubercular evaluation of novel dibenzofuran embodied homoisoflavonoids via Baylis-Hillman reaction” (Bioorg Med Chem Lett, 2012)
